Data as given in ChEMBL document CHEMBL1629450, “Design, synthesis, and evaluation of dibenzo[c,h][1,6]naphthyridines as topoisomerase I inhibitors and potential anticancer agents” (J Med Chem, 2010).
Values belong to the compound of their own block, whether it stands above or below them. The source made the active and inactive calls. The calls are words filed in the database; no cut-off is given here.

Legend:
[1] = Antiproliferative activity against human RPMI18226 cells after 48 hrs by SRB assay; format: functional; details: RPMI18226, 48 h
K562 = assay: Antiproliferative activity against human K562 cells after 48 hrs by SRB assay; format: functional; details: K562, 48 h
HOP-62 = assay: Antiproliferative activity against human HOP62 cells after 48 hrs by SRB assay; format: functional; details: HOP-62, 48 h
HCT-116 = assay: Antiproliferative activity against human HCT116 cells after 48 hrs by SRB assay; format: functional; details: HCT-116, 48 h
SF-539 = assay: Antiproliferative activity against human SF539 cells after 48 hrs by SRB assay; format: functional; details: SF-539, 48 h
COLO 205 = assay: Antiproliferative activity against human COLO205 cells after 48 hrs by SRB assay; format: functional; details: COLO 205, 48 h
UACC-62 = assay: Antiproliferative activity against human UACC62 cells after 48 hrs by SRB assay; format: functional; details: UACC-62, 48 h
[2] = Antiproliferative activity against human OVACR3 cells after 48 hrs by SRB assay; format: functional; details: OVACR3, 48 h
IGROV-1 = assay: Antiproliferative activity against human IGROV1 cells after 48 hrs by SRB assay; format: functional; details: IGROV-1, 48 h
SN12C = assay: Antiproliferative activity against human SN12C cells after 48 hrs by SRB assay; format: functional
UO-31 = assay: Antiproliferative activity against human UO31 cells after 48 hrs by SRB assay; format: functional; details: UO-31, 48 h
DU-145 = assay: Antiproliferative activity against human DU145 cells after 48 hrs by SRB assay; format: functional; details: DU-145, 48 h
MCF7 = assay: Antiproliferative activity against human MCF7 cells after 48 hrs by SRB assay; format: functional; details: MCF7, 48 h
[3] = target: T1, DNA topoisomerase 1 (Homo sapiens) (UniProt P11387); assay: Inhibition of human topoisomerase 1 assessed as induction of DNA damage using 161 base-pair fragment form pBluescript SK(-) phagemid DNA substrate by DNA cleavage assay
T1 sequence (whole entry): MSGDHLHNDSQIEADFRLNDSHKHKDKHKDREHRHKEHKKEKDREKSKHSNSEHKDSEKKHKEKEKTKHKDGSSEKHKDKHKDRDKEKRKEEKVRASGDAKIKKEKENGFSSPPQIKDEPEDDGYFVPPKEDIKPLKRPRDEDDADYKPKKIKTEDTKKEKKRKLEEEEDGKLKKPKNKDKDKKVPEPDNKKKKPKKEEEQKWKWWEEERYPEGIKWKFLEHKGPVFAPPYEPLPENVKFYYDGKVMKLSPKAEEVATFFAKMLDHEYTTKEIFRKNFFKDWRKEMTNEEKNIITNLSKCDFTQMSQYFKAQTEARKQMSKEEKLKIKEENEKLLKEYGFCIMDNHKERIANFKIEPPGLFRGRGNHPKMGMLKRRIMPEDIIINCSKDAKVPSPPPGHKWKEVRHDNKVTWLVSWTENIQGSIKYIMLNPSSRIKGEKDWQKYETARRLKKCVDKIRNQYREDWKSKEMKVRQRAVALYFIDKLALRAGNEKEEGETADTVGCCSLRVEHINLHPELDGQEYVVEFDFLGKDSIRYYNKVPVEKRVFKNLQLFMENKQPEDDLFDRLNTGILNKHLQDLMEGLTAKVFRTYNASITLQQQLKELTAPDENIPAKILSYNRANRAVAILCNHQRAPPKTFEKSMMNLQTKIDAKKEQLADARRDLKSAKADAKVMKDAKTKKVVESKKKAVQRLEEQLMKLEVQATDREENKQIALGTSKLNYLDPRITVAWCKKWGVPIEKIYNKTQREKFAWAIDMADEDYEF
In short: (§1)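 Baculovirus-purified human recombinant Top1 with 161 bp PvuII/HindIII fragment of pBluescript SK(-), 3'-end labeled at HindIII site with [α-32P]-dGTP by Klenow fill-in (~50 000 dpm/reaction). Incubated with drug, four 10-fold dilutions from 100 μM, 30 min at 22 °C. Stopped with 0.5% SDS (final), resolved on denaturing 16% polyacrylamide/7 M urea gels. Cleavage scored semiquantitatively.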

[4] = target: T1, DNA topoisomerase 1 (Homo sapiens); assay: Inhibition of human topoisomerase 1 assessed as induction of DNA cleavage at base-pair 97 using 161 base-pair fragment form pBluescript SK(-) phagemid DNA substrate by DNA cleavage assay; in short: as §1
[5] = Solubility of the compound in dimethyl sulfoxide solvent; format: physicochemical
[6] = Solubility of the compound in methanol solvent; format: physicochemical
[7] = Solubility of the compound in chloroform solvent; format: physicochemical
[8] = target: T1, DNA topoisomerase 1 (Homo sapiens); assay: Inhibition of human topoisomerase 1 assessed as induction of DNA cleavage at base-pair 119 using 161 base-pair fragment form pBluescript SK(-) phagemid DNA substrate by DNA cleavage assay; in short: as §1

GI50 (K562): 6 µM
GI50 (HCT-116): 11.5 µM
GI50 (COLO 205): > 100 µM
GI50 (DU-145): 4.8 µM
GI50 (MCF7): 1.9 µM
Structure (SMILES): COc1cc2c3c(n(C)c(=O)c2cc1OC)-c1cc2c(cc1C3=O)OCO2
GI50 [1]: > 100 µM
GI50 (HOP-62): 2.8 µM
GI50 (SF-539): 1.7 µM
GI50 (UACC-62): 0.6 µM
GI50 [2]: 22.4 µM
GI50 (IGROV-1): 0.01 µM
GI50 (SN12C): 25.7 µM
GI50 (UO-31): 1.7 µM

Structure (SMILES): COc1cc2c(Cl)nc3c4ccccc4nc(Cl)c3c2cc1OC
inhibition [3]: inactive

Structure (SMILES): COc1cc2c(OC)nc3c4ccccc4nc(OC)c3c2cc1OC
inhibition [3]: inactive

inhibition [4]: Active
solubility [5]: soluble
solubility [6]: soluble
solubility [7]: soluble
Structure (SMILES): COc1cc2c(=O)n(C)c3c4ccccc4nc(Cl)c3c2cc1OC
inhibition [3]: Active

Structure (SMILES): COc1cc2c(=O)n(C)c3c4ccccc4[nH]c(=O)c3c2cc1OC
inhibition [3]: inactive

inhibition [4]: Active
inhibition [8]: Active
solubility [5]: soluble
solubility [6]: soluble
solubility [7]: soluble
GI50 (K562): 0.2 µM
GI50 (HCT-116): 4.16 µM
GI50 (COLO 205): 0.33 µM
GI50 (DU-145): 10.5 µM
GI50 (MCF7): 0.4 µM
Structure (SMILES): COc1cc2c(=O)n(CCCN3CCOCC3)c3c4ccccc4nc(Cl)c3c2cc1OC
inhibition [3]: Active
GI50 [1]: 0.1 µM
GI50 (HOP-62): 4.7 µM
GI50 (SF-539): 12.3 µM
GI50 (UACC-62): 6.8 µM
GI50 [2]: 6.3 µM
GI50 (IGROV-1): 0.03 µM
GI50 (SN12C): 13.2 µM
GI50 (UO-31): 0.02 µM

Structure (SMILES): COc1cc2c(=O)n(CCCO)c3c4ccccc4[nH]c(=O)c3c2cc1OC
inhibition [3]: inactive

Structure (SMILES): C=CCn1c(=O)c2cc(OC)c(OC)cc2c2c(=O)[nH]c3ccccc3c21
inhibition [3]: inactive
